This is an account of results in ChEMBL document CHEMBL2331079, “Antibacterial and antiplasmodial constituents of Beilschmiedia cryptocaryoides” (J Nat Prod, 2013).

Assay [1] deals with Acinetobacter calcoaceticus. The assay can be described thus: Antibacterial activity against Acinetobacter calcoaceticus DSM 586 by paper disk diffusion method. The class given is functional. Summed up:
(§1)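 Strains taken from the lab's own culture collection. Tested by paper disk diffusion, following the group's earlier published method. Each MIC was determined in triplicate.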

Another assay concerns Serratia plymuthica. The assay can be described thus: Antibacterial activity against Serratia plymuthica C48 by paper disk diffusion method. The class given is functional. The procedure, abridged: as §1
Background: Agar diffusion results depend on both activity and mobility in agar.

A further assay concerns Plasmodium falciparum. Briefly: Antiplasmodial activity against chloroquine-sensitive Plasmodium falciparum NF54 after 48 hrs by [3H]-hypoxanthine incorporation assay. The class given is functional, organism-based. Summed up:
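Asexual blood-stage parasites in hypoxanthine-free RPMI 1640 with HEPES, NaHCO3, neomycin and Albumax, in human A+ erythrocytes (2.5% hematocrit, 0.3% parasitemia). Eleven 3-fold dilutions (100 to 0.002 μg/mL) from DMSO stocks. Incubated at 37 °C in 4% CO2/3% O2/93% N2. 3H-hypoxanthine (0.5 μCi) added at 48 h, then 24 h more. Read by scintillation counting. IC50 is the mean of two independent assays.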

Another assay deals with Escherichia coli. The assay can be described thus: Antibacterial activity against Escherichia coli 6r3 by paper disk diffusion method. The class given is functional. The procedure, abridged:
as §1

Another assay has as its system Stutzerimonas stutzeri. The assay can be described thus: Antibacterial activity against Pseudomonas stutzeri A1501 by paper disk diffusion method. The class given is functional. The procedure, abridged: as §1
In the next assay the test system is L6. The assay can be described thus: Cytotoxicity against rat L6 cells after 70 hrs by Alamar Blue assay. As to conditions: L6, 70 h. A general note: Resazurin is reduced to fluorescent resorufin, in cell work by metabolically active cells.

Values after ≈ are worked out from the molar mass of the structure shown.

Regarding `CCCCCC[C@@H]1[C@H]2C=C[C@H]3C(C(=O)O)=C[C@H](O)[C@@H]4C[C@@H]1[C@@H]2[C@H]43` [CRYPTOBEILIC ACID A], the MIC in assay [1] is greater than 50 µg/mL; against Serratia plymuthica, greater than 50 µg/mL; against Escherichia coli, 10 µg/mL (≈ 31.6 µM); in the assay on Stutzerimonas stutzeri it was greater than 50 µg/mL. The results for the IC50 in the assay with Plasmodium falciparum and in the assay with L6 were 17.7 µM and 59.5 µM, respectively.

For `O=C(O)C1=CC(=O)[C@@H]2C[C@H]3[C@H](Cc4ccc5c(c4)OCO5)[C@H]4C=C[C@@H]1[C@@H]2[C@H]43` [CRYPTOBEILIC ACID C], the MIC (in assay [1]; with Serratia plymuthica; with Escherichia coli; in the assay with Stutzerimonas stutzeri) was greater than 50 µg/mL each time. Moreover, the IC50 in the assay with Plasmodium falciparum was 14 µM; in the assay on L6, 59.3 µM.

As to `O=C(O)[C@@H]1C=C[C@@H]2C[C@H]3[C@H](Cc4ccc5c(c4)OCO5)[C@H]4C=C[C@@H]1[C@@H]2[C@H]43` [TSANGIBEILIN B], the MIC in assay [1] is greater than 50 µg/mL; against Serratia plymuthica, greater than 50 µg/mL; against Escherichia coli it was 50 µg/mL (≈ 143 µM); with Stutzerimonas stutzeri, greater than 50 µg/mL. Also, the IC50 in the assay on Plasmodium falciparum was 8.2 µM; with L6 it was 21.5 µM.

For the compound `CC1(C)S[C@@H]2[C@H](NC(=O)[C@H](N)c3ccccc3)C(=O)N2[C@H]1C(=O)O` [AMPICILLIN], the MIC in assay [1] was 5 µg/mL (≈ 14.3 µM); against Serratia plymuthica, 20 µg/mL (≈ 57.2 µM); with Escherichia coli, 5 µg/mL (≈ 14.3 µM); against Stutzerimonas stutzeri, 20 µg/mL (≈ 57.2 µM).

For `CCCCCC[C@@H]1[C@H]2C=C[C@@H]3[C@@H]4[C@H]2[C@H]1C[C@H]4C=C[C@H]3C(=O)O` [CRYPTOBEILIC ACID D], the MIC was greater than 50 µg/mL in assay [1], greater than 50 µg/mL against Serratia plymuthica, 50 µg/mL (≈ 166 µM) with Escherichia coli and greater than 50 µg/mL against Stutzerimonas stutzeri. Moreover, the IC50 in the assay on Plasmodium falciparum was found to be 10.8 µM; in the assay on L6, 61 µM.

`CN1CCN(c2cc3c(cc2F)c(=O)c(C(=O)O)cn3-c2ccc(F)cc2)CC1` [DIFLOXACIN]: the MIC is 5 µg/mL (≈ 12.5 µM) in assay [1], 20 µg/mL (≈ 50.1 µM) with Serratia plymuthica, 5 µg/mL (≈ 12.5 µM) with Escherichia coli and 20 µg/mL (≈ 50.1 µM) in the assay with Stutzerimonas stutzeri.

For the compound `CCCCCC[C@@H]1[C@H]2C=C[C@H]3C(C(=O)O)=C[C@@H](O)[C@@H]4C[C@@H]1[C@@H]2[C@H]43` [CRYPTOBEILIC ACID B], the minimal inhibitory concentration (MIC) was 20 µg/mL (≈ 63.2 µM) in assay [1], greater than 50 µg/mL with Serratia plymuthica, 20 µg/mL (≈ 63.2 µM) in the assay on Escherichia coli and 10 µg/mL (≈ 31.6 µM) in the assay on Stutzerimonas stutzeri. Moreover, the half-maximal inhibitory concentration (IC50) in the assay on Plasmodium falciparum is 5.35 µM; in the assay with L6, 20.4 µM.

As to `COc1cc([C@@H]2c3cc4c(cc3[C@H](O)[C@H]3COC(=O)[C@H]23)OCO4)cc(OC)c1OC` [PODOFILOX], half-maximal inhibition with L6 (IC50) was put at 0.008 µM. In other words, the single-digit nanomolar range.

As a reminder, the MIC is the smallest concentration in the dilution series that meets the test's criterion for growth inhibition. The term IC50 denotes the midpoint of a concentration-inhibition curve.
